ChEMBL document CHEMBL3297741, “Cytotoxic cleistanthane and cassane diterpenoids from the entomogenous fungus Paraconiothyrium hawaiiense” (J Nat Prod, 2014)
Calls of active or inactive are those of the source. The calls are words filed in the database; no cut-off is given here.

Legend:
Assay type in all cases: functional, cell-based
A549 [1] = experiment: Cytotoxicity against human A549 cells at 50 uM after 48 hrs by […]
In short: (§1)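 Single concentration of 50 μM tested in the MTS proliferation assay. Cells were seeded at (2−5) × 10^3 per well and attached overnight. Compound was diluted in medium from 100 mM DMSO stock, alongside a 0.1% DMSO vehicle. Plates were incubated 48 h at 37 °C in humidified 5% CO2. MTS was added for 90 min at 37 °C, then absorbance read at 490 nm. Run in triplicate.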

T-24 = experiment: Cytotoxicity against human T24 cells at 50 uM after 48 hrs by […]; in short: as §1
HeLa [2] = experiment: Cytotoxicity against human HeLa cells at 50 uM after 48 hrs by […]; in short: as §1
HCT-116 [3] = experiment: Cytotoxicity against human HCT116 cells at 50 uM after 48 hrs by […]; in short: as §1
MCF7 [4] = experiment: Cytotoxicity against human MCF7 cells at 50 uM after 48 hrs by […] assay; in short: as §1
HeLa [5] = experiment: Cytotoxicity against human HeLa cells after 48 hrs by […]
In short: (§2)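 MTS read-out. Cells were seeded at (2−5) × 10^3 per well, depending on growth rate, and attached overnight. Medium was then replaced with medium holding serial dilutions of compound from 100 mM DMSO stocks, with 0.1% DMSO vehicle and cisplatin control. Plates were incubated 48 h at 37 °C in humidified 5% CO2. MTS was added for 90 min at 37 °C in the dark, and absorbance read at 490 nm. Triplicate runs gave IC50.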

HCT-116 [6] = experiment: Cytotoxicity against human HCT116 cells after 48 hrs by […]; conditions: HCT-116, 48 h; in short: as §2
A549 [7] = experiment: Cytotoxicity against human A549 cells after 48 hrs by […]; conditions: A549, 48 h; in short: as §2
[8] = Cytotoxicity against human T24 cells after 48 hrs by […]; conditions: T-24, 48 h; in short: as §2
MCF7 [9] = experiment: Cytotoxicity against human MCF7 cells after 48 hrs by […]; conditions: MCF7, 48 h; in short: as §2

For `C=CC1=CC[C@H]2[C@@H](CC(=O)[C@@]3(O)[C@@]4(C)C(=O)O[C@H]4CC[C@]23C)[C@H]1C`, the inhibition (A549 [1]) was “inactive”, the inhibition (T-24) was “inactive” and the inhibition (HeLa [2]) was “inactive”. For the same compound, the inhibition (HCT-116 [3]) was “inactive” and the inhibition (MCF7 [4]) was “inactive”.
`C=C[C@@H]1C(=C)CC[C@H]2[C@H]1C[C@H]1OC(=O)[C@@]3(C)[C@H](O)CC[C@@]2(C)[C@@]13O` gave an IC50 (HeLa [5]) of 50.3 µM.
In the case of `C=C[C@@H]1C(=C)CC[C@H]2[C@H]1CC(=O)[C@@]1(O)[C@@]3(C)C(=O)O[C@H]3CC[C@]21C`, the IC50 (HCT-116 [6]) is reported as 6.23 µM, the IC50 (A549 [7]) is reported as 7.48 µM and the IC50 [8] is reported as 4.26 µM. It also gave an IC50 (HeLa [5]) of 2.84 µM and an IC50 (MCF7 [9]) of 7.43 µM.
Work on `C=C[C@@H]1C(=C)CC[C@H]2[C@H]1C[C@H]1OC(=O)[C@@]3(C)[C@H](OC(C)=O)CC[C@@]2(C)[C@@]13O` yielded an IC50 (HCT-116 [6]) of 37.3 µM, an IC50 (A549 [7]) of 43.6 µM and an IC50 [8] of 20.7 µM. The IC50 (HeLa [5]) was 43.7 µM and the IC50 (MCF7 [9]) was 23.4 µM.
